Measurements from ChEMBL document CHEMBL4842335, “Discovery of penipanoid C-inspired 2-(3,4,5-trimethoxybenzoyl)quinazolin-4(3H)-one derivatives as potential anticancer agents by inhibiting cell proliferation and inducing apoptosis in hepatocellular carcinoma cells” (Eur J Med Chem, 2021).
The source made the active and inactive calls. The calls are words filed in the database; no cut-off is given here.

How the values were obtained:
HepG2 [1] = experiment: Cytotoxicity against human HepG2 cells assessed as inhibition of proliferation incubated for 72 hrs by MTT assay; assay type: functional, cell-based; conditions: HepG2, 72 h
Procedure, shortened: (§1)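 Cells plated at 3×10³/well, grown overnight in DMEM + 10% FBS, then exposed to compounds (DMSO stocks; 0.1% DMSO negative control) for 72 h at 37 °C. MTT (5 mg/mL in PBS, added at 10%) for 4 h, formazan dissolved in DMSO, A570 read. Inhibition = (Ac−As)/(Ac−Ab)×100; IC50 by calculator; ≥3 independent repeats.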

A549 = experiment: Cytotoxicity against human A549 cells assessed as inhibition of proliferation incubated for 72 hrs by MTT assay; assay type: functional, cell-based; conditions: A549, 72 h; procedure, shortened: as §1
U-251 = experiment: Cytotoxicity against human U251 cells assessed as inhibition of proliferation incubated for 72 hrs by MTT assay; assay type: functional, cell-based; conditions: U-251, 72 h; procedure, shortened: as §1
HCT-116 = experiment: Cytotoxicity against human HCT116 cells assessed as inhibition of proliferation incubated for 72 hrs by MTT assay; assay type: functional, cell-based; conditions: HCT-116, 72 h; procedure, shortened: as §1
Bel-7402 [2] = experiment: Inhibition of colony formation in human Bel-7402 cells at 1.6 to 3.2 uM measured after 10 days by crystal violet staining based assay relative to control; assay type: functional, cell-based; conditions: dose 1.6-3.2 µM, time 10.0 day
Procedure, shortened: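 1000 cells/well seeded, attached overnight in DMEM + 10% FBS, then grown 10 days at 37 °C, 5% CO₂ with 0, 0.2, 0.4, 0.8, 1.6 or 3.2 µM. Fixed in 4% paraformaldehyde 15 min, stained 0.1% crystal violet 30 min, colonies counted; formation rate relative to solvent control.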

HepG2 [3] = experiment: Induction of cell cycle arrest in human HepG2 cells assessed as accumulation at G1 phase at 0.8 uM incubated for 48 hrs by flow cytometry (reference value: 46.88%); assay type: functional
HepG2 [4] = experiment: Induction of cell cycle arrest in human HepG2 cells assessed as accumulation at G2/M phase at 0.8 uM incubated for 48 hrs by flow cytometry (reference value: 24.89%); assay type: functional
Procedure, shortened: (§2)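 HepG2 treated 48 h with 0, 0.8 or 1.6 µM (DMSO control); phase distribution by flow cytometry using a cell cycle and apoptosis kit; mean with SD, n = 3.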

HepG2 [5] = experiment: Induction of cell cycle arrest in human HepG2 cells assessed as accumulation at S phase at 1.6 uM incubated for 48 hrs by flow cytometry (reference value: 28.23%); assay type: functional; procedure, shortened: as §2
HepG2 [6] = experiment: Induction of cell cycle arrest in human HepG2 cells assessed as accumulation at G2/M phase at 1.6 uM incubated for 48 hrs by flow cytometry (reference value: 24.89%); assay type: functional; procedure, shortened: as §2
Bel-7402 [7] = experiment: Induction of cell cycle arrest in human Bel-7402 cells assessed as accumulation at G2/M phase at 0.8 uM incubated for 48 hrs by flow cytometry (reference value: 25.20%); assay type: functional
Bel-7402 [8] = experiment: Induction of cell cycle arrest in human Bel-7402 cells assessed as accumulation at G1 phase at 1.6 uM incubated for 48 hrs by flow cytometry (reference value: 46.32%); assay type: functional
Bel-7402 [9] = experiment: Induction of cell cycle arrest in human Bel-7402 cells assessed as accumulation at G1 phase at 3.2 uM incubated for 48 hrs by flow cytometry (reference value: 46.32%); assay type: functional
Bel-7402 [10] = experiment: Induction of cell cycle arrest in human Bel-7402 cells assessed as accumulation at S phase at 3.2 uM incubated for 48 hrs by flow cytometry (reference value: 28.48%); assay type: functional
Bel-7402 [11] = experiment: Induction of cell cycle arrest in human Bel-7402 cells assessed as accumulation at G2/M phase at 3.2 uM incubated for 48 hrs by flow cytometry (reference value: 25.20%); assay type: functional
[12] = biological target: T1, Mitogen-activated protein kinase; ERK1/ERK2 (Homo sapiens) (UniProt P27361+P28482); experiment: Inhibition of ERK1/2 phosphorylation in human HepG2 cells incubated for 48 hrs by Western blot analysis; assay type: cell-based
T1 sequence (P27361 whole entry, looked up): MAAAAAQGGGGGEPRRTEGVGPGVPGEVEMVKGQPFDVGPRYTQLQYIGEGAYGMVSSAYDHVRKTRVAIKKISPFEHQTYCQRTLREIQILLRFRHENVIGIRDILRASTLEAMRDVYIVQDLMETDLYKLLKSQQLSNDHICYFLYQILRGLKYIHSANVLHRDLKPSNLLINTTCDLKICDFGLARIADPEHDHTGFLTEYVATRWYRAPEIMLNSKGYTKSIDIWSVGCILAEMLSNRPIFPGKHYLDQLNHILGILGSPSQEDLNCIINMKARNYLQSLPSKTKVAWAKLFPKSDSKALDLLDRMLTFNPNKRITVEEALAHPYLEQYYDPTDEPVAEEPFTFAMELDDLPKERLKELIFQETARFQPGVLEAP
T1 sequence (P28482 whole entry, looked up): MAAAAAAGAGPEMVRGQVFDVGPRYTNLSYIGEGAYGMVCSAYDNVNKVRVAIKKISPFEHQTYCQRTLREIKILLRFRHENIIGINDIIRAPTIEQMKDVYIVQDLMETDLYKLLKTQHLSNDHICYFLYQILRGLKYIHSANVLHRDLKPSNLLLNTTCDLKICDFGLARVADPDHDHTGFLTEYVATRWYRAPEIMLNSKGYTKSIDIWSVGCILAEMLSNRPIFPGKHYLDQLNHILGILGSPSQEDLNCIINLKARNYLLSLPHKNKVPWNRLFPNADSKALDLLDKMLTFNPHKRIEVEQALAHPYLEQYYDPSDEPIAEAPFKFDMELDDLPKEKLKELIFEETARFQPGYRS
Procedure, shortened: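 HepG2 treated 48 h with 0, 1.6 or 3.2 µM; lysates run on 12.5% SDS-PAGE, PVDF transfer, primary antibodies (AKT, p-AKT, ERK1/2, p-ERK1/2; 1:1000) overnight at 4 °C, HRP secondaries 1 h, chemiluminescence. Phosphorylation quantified relative to untreated control set to 1; SD, n = 3.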

[13] = biological target: Serine/threonine-protein kinase AKT (Homo sapiens) (UniProt P31751+Q9Y243+P31749); experiment: Inhibition of Akt phosphorylation in human Bel-7402 cells incubated for 48 hrs by Western blot analysis; assay type: cell-based
Chain of Serine/threonine-protein kinase AKT (Homo sapiens) (P31749 whole entry, looked up): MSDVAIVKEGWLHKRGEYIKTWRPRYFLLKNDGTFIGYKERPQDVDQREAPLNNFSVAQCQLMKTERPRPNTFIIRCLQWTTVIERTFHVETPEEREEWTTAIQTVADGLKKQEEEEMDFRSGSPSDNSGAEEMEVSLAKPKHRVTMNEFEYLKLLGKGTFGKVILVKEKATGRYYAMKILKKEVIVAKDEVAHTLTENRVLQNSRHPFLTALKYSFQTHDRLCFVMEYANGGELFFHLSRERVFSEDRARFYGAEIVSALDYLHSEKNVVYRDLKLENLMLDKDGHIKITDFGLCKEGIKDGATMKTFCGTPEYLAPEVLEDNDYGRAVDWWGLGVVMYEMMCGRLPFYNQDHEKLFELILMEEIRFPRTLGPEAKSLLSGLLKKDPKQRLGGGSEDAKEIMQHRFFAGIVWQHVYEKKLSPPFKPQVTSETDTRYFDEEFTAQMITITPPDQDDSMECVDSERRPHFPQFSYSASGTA
Chain of Serine/threonine-protein kinase AKT (Homo sapiens) (P31751 whole entry, looked up): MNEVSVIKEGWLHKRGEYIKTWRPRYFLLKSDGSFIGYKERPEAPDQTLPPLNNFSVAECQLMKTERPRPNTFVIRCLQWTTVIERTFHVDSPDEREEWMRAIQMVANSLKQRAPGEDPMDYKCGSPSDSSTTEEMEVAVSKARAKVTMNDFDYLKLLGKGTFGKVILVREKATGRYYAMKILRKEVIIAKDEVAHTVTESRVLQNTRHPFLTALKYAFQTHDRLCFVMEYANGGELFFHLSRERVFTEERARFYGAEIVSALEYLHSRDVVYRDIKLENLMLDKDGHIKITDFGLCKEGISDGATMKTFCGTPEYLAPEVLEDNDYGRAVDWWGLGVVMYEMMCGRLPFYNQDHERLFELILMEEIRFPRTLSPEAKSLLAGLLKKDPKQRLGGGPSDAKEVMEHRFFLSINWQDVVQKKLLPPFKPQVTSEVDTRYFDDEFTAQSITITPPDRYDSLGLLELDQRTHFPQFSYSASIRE
Chain of Serine/threonine-protein kinase AKT (Homo sapiens) (Q9Y243 whole entry, looked up): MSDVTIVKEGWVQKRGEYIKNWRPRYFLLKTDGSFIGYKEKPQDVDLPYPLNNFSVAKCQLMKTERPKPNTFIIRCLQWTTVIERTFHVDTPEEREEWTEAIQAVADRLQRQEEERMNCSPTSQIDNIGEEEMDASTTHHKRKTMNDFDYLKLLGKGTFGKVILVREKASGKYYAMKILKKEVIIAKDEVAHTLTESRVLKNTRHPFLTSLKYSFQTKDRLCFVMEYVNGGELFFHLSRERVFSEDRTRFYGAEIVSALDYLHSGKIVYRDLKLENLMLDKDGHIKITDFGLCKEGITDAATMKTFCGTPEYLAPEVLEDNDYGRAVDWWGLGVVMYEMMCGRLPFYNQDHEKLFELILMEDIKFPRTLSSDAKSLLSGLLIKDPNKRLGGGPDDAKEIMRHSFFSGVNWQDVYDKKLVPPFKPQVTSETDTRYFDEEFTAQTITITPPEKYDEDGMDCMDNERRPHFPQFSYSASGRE
Procedure, shortened: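 Bel-7402 exposed for 48 h to 0, 1.6 or 3.2 µM; cell extracts on 12.5% SDS-PAGE, transferred to PVDF, probed overnight at 4 °C with AKT, p-AKT, ERK1/2, p-ERK1/2 antibodies (1:1000), HRP secondary 1 h, chemiluminescent detection. Band levels normalised to control = 1; SD, n = 3.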

HepG2 [14] = experiment: Induction of apoptosis in human HepG2 cells assessed as late apoptotic cells at 0.8 uM incubated for 48 hrs by Annexin V and dead cell assay kit (reference value: 1%); assay type: functional
Procedure, shortened: (§3)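 HepG2 cells were grown in DMEM and exposed to 0, 0.8, 1.6 or 3.2 µM test agent or DMSO vehicle for 48 h. Apoptosis was then read on a Muse cell analyzer using an Annexin V & Dead Cell kit, which separates live, early apoptotic, late apoptotic and dead populations. The figure legend gives n = 3 with SEM.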

HepG2 [15] = experiment: Induction of apoptosis in human HepG2 cells assessed as early apoptotic cells at 1.6 uM incubated for 48 hrs by Annexin V and dead cell assay kit (reference value: 4.55%); assay type: functional; procedure, shortened: as §3
HepG2 [16] = experiment: Induction of apoptosis in human HepG2 cells assessed as late apoptotic cells at 1.6 uM incubated for 48 hrs by Annexin V and dead cell assay kit (reference value: 1%); assay type: functional; procedure, shortened: as §3
HepG2 [17] = experiment: Induction of apoptosis in human HepG2 cells assessed as late apoptotic cells at 3.2 uM incubated for 48 hrs by Annexin V and dead cell assay kit (reference value: 1%); assay type: functional; procedure, shortened: as §3
HepG2 [18] = experiment: Induction of apoptosis in human HepG2 cells assessed as dead cells at 3.2 uM incubated for 48 hrs by Annexin V and dead cell assay kit (reference value: 0.55%); assay type: functional; procedure, shortened: as §3
HepG2 [19] = experiment: Induction of reactive oxygen species generation in human HepG2 cells incubated for 48 hrs by DCFH-DA based fluorescent microscopy; assay type: functional, cell-based; conditions: dose 1.6-3.2 µM
Procedure, shortened: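 HepG2 cultured 48 h with 0, 0.8, 1.6 or 3.2 µM, washed, loaded with […] DCFH-DA for 20 min at 37 °C in the dark; fluorescence viewed by microscopy.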

[20] = biological target: T1, Mitogen-activated protein kinase; ERK1/ERK2 (Homo sapiens); experiment: Upregulation of ERK1/2 phosphorylation in human Bel-7402 cells incubated for 48 hrs by Western blot analysis
HepG2 [21] = experiment: Induction of apoptosis in human HepG2 cells assessed as increase in cleaved PARP level at 1.6 to 3.2 uM after 48 hrs by Western blot analysis; conditions: dose 1.6-3.2 µM
HepG2 [22] = experiment: Induction of apoptosis in human HepG2 cells assessed as increase in cleaved Caspase 3 level at 1.6 to 3.2 uM after 48 hrs by Western blot analysis; conditions: dose 1.6-3.2 µM

## COc1cc(C(=O)c2nc3ccccc3c(=O)[nH]2)cc(OC)c1OC
HepG2 [1]
  IC50: 1.22 µM
A549
  IC50: 3.88 µM
U-251
  IC50: 5.48 µM
HCT-116
  IC50: 5.47 µM
Bel-7402 [2]
  Activity: Active
HepG2 [3]
  Activity: 37.84%
HepG2 [4]
  Activity: 28.73%
HepG2 [5]
  Activity: 35.65%
HepG2 [6]
  Activity: 35.18%
Bel-7402 [7]
  Activity: 27.69%
Bel-7402 [8]
  Activity: 33.07%
Bel-7402 [9]
  Activity: 26.15%
Bel-7402 [10]
  Activity: 32.14%
Bel-7402 [11]
  Activity: 41.71%
[12]
  inhibition: Dose-Dependent Effect
[13]
  inhibition: Dose-Dependent Effect
HepG2 [14]
  Activity: 2%
HepG2 [15]
  Activity: 11.7%
HepG2 [16]
  Activity: 6.7%
HepG2 [17]
  Activity: 24.15%
HepG2 [18]
  Activity: 0.55%
HepG2 [19]
  Activity: Active
[20]
  Activity: Dose-Dependent Effect
HepG2 [21]
  Activity: Active
HepG2 [22]
  Activity: Active
